This is a sample that favours compounds with a hit; in the whole collection about 4% have one here.
Statin myotox sup – protects C2C12 myotubes from simvastatin toxicity | ATP luminescence, 48 h; scaled: DMSO 0, geranylgeraniol control 100 | rescue of ATP level, % at 7.49 µM | 0.78% of 330,000 active | AID 602340;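 active = mean ATP rescue above about 67%, or every replicate alone reaching that limit, limit read from the data, passing the limit was not always enough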;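 note: myotubes were challenged with 10 µM simvastatin during compound exposure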
FN deposit inh – fibronectin deposition inhibition; AID 743247; AH1F fibroblasts, Alexa488-fibronectin deposition fluorescence, overnight; 0.086% of 350,000 active; inhibition, % at 12.6 µM;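 active = mean inhibition across replicates of 30% or more, regardless of how many single replicates reach that level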;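 note: positive control wells lacked labelled fibronectin entirely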
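Assay system: AH1F fibroblast monolayer, labelled fibronectin deposition. Amount: 10000 cells per well. Also added: labelled fibronectin 24 nM. Compound: single-point pinned compound. Incubation: cell attachment 1 h, compound and FN exposure overnight. Detection: fluorescence after three HBSS washes, excitation 485 nm, emission 525 nm. Read-out: inhibition of fibronectin deposition signal.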
E-selectin induc – induces E-selectin expression in human endothelial cells. HUVEC E-selectin immunofluorescence imaging; normalized: neutral wells 0, TNF-alpha wells 100. AID 686992. 0.37% of 260,000 active. P16581. activation, % at 7.58 µM;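 active = mean E-selectin-positive cell signal at least 10% of the positive control, reached in at least 60% of replicates, without over 20% cell loss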
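System: HUVEC, human umbilical vein endothelial cells; quantity: 3,000 cells/well; buffer or medium: EGM-2 medium, gelatin-coated wells; dosing: single-point compound dose; detection: immunofluorescence imaging; evaluation: % PE-positive cells; benchmarks: TNF-alpha, DMSO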
SIRT5 block – sirtuin-5 (human) deacylase inhibition. 1.1% of 330,000 active. Q9NXA8. inhibition, % at 15 µM. Purified SirT5, succinyl-peptide AMC, trypsin-coupled fluorescence; in the data active = inhibition above about 15%
Target sequence (Q9NXA8 whole entry, looked up): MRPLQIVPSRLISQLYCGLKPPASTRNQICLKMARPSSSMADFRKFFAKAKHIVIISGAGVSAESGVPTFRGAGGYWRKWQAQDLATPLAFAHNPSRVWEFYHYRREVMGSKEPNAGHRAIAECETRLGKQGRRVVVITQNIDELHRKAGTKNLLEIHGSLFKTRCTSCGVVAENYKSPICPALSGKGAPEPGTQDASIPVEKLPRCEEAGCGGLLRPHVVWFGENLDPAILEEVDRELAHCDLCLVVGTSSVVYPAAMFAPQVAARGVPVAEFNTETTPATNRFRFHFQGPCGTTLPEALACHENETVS
rRNA inh HTS – inhibitors of bacterial rRNA selective over humanized ribosomes; GFP signal change (wild-type ribosome), % (concentration not given with the values); 1.6% of 350,000 active; E. coli WT GFP vs humanized-ribosome RFP mutants, fluorescence, 24 h; hits give low values; DMSO median 0, no signal -100; AID 720706;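 active = significant combined selectivity score with lowered wild-type GFP, culture density cut under 30%, mutant RFP and density less affected; inactive = any of these conditions unmet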
FGF22 binding – shifts melting point of recombinant human FGF22; AID 651658; Q9HCT0; recombinant FGF22 thermal shift, SYPRO orange fluorescence; percent of sucrose octasulfate shift, DMSO zero; activity (Tm shift, normalised), % at 9.99 µM; 1.5% of 340,000 active;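 active = mean Tm shift, scaled 0 neutral to 100 positive control, at about 1.3% or above, every replicate too, limit read from the data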
Target sequence (Q9HCT0 whole entry, looked up): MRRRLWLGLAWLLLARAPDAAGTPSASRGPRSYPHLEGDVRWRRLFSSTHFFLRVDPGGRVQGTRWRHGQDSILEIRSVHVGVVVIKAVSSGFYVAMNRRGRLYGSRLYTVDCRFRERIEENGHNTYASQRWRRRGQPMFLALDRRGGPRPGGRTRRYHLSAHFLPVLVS
Starred values were filed as active, the others as inactive; nt = no result shown; ! = not active in a repeat.

SMILES | Statin myotox sup | FN deposit inh | E-selectin induc | SIRT5 block | rRNA inh HTS | FGF22 binding
Cc1nc(S(=O)(=O)N(C)Cc2ccccc2)c(C#N)c(C)c1Cl | nt | -3 | nt | 17* | 3 | nt
Cc1ccc(S(=O)(=O)NCC[C@@H]2CC[C@H](NC(=O)CCN3CCCCC3)[C@@H](CO)O2)cc1 | -2 | 5 | 0 | 17* | -1 | 0
O=C(Nc1ccc(Cl)cc1)Nc1ccon1 | -8 | 10 | -1 | -4 | -38 | 0
Nc1ccc2c(c1)C(=O)c1cc(N)c(Cl)cc1-2 | 17 | -6 | 0 | nt | -19* | 43*
CC1=Nc2cc(C(=O)O)ccc2Sc2ccc(Br)cc21 | 15 | 2 | 4 | 23* | -5 | 0
C[C@H](NC(=O)C[C@H]1CC[C@H]2[C@@H](COC[C@H](O)CN2C(=O)Nc2cccc(F)c2)O1)c1ccccc1 | -12 | -2 | 0 | 2 | -13 | 0
COc1cccc(N(C(=O)CCl)C(C(=O)NCCc2ccccc2)c2cccs2)c1 (configuration not stated) | -152 | 19 | nt | nt | nt | nt
O=C(COc1ccccc1C(=O)O)Nc1ccc(SC(F)F)cc1 | -11 | 9 | nt | -1 | -16 | 43*
COC(=O)C1(C(=O)OC)NOC2C(=O)N(c3ccc(Cl)cc3Cl)C(=O)C21 (configuration not stated) | 134* | 3 | nt | nt | nt | nt
CCCc1ccc(C(=O)NNc2ccccc2F)cc1 | nt | -1 | 55* | nt | -9 | 0
CO[C@H]1CN(C)C(=O)c2ccc(NC(=O)C3CC3)cc2OC[C@@H](C)N(CCC(F)(F)F)C[C@H]1C | -24 | -2 | 0 | 2 | -5 | 0
COc1cccc(C#Cc2ccc([C@H]3[C@H]4CN(C(=O)C5CC5)CC(=O)N4[C@H]3CO)cc2)c1 | nt | nt | 0 | 1 | -3 | nt
CCCc1cc(=O)[nH]c(SCC(=O)Nc2ccccc2C#N)n1 | 98* | nt | nt | nt | nt | nt
CC(=NNC(=S)N(Cc1ccccn1)Cc1ccccn1)c1cnccn1 | nt | 14 | 2 | -1 | -16* | 0
N#Cc1ccc2[nH]cc(C3c4cc(F)ccc4C=C(c4ccsc4)N3c3ccc(C#CCCO)cc3)c2c1 (configuration not stated) | nt | 10 | 0 | -1 | -25 | 0
O=C(O)COc1ccccc1/C=N/NC(=O)c1cccc(S(=O)(=O)Nc2cccc(Cl)c2)c1 | nt | -10 | nt | -2 | -10 | 43*
Cc1c(Cc2ccccc2)c(=O)oc2cc(OCC(=O)NC(Cc3ccc(Cl)cc3)C(=O)O)ccc12 (configuration not stated) | 3 | nt | nt | -23 | -27* | nt
COc1ccc(S(=O)(=O)N(C)C[C@@H]2Oc3ccc(NC(=O)c4ccncc4)cc3CC(=O)N([C@@H](C)CO)C[C@H]2C)cc1 | -9 | 2 | -4 | 1 | 0 | 0
Cc1c(C(=O)Nc2ccc(N3CCOCC3)cc2)cccc1[N+](=O)[O-] | nt | 2 | 0 | 0 | 8 | 0
CC(C)CCOc1ccc(C(=O)O)cc1 | 16 | nt | nt | nt | nt | nt
COc1ccccc1OCC(=O)Nc1ccc(S(=O)(=O)Nc2cc(C)on2)cc1 | 1 | -1 | nt | -4 | 3 | 0
COc1ccc2c3c(n(C)c2c1)[C@@H](CO)N(C)CC31CN(C(=O)c2ccccc2F)C1 | nt | nt | 0 | nt | -2 | 0
O=C(Cn1c(=O)n(Cc2ccco2)c(=O)c2c3c(sc21)CCCCC3)c1ccccc1 | -31 | nt | nt | -1 | -19* | 0
C[C@H]1CN([C@@H](C)CO)C(=O)Cc2cc(NC(=O)CCN3CCOCC3)ccc2O[C@H]1CN(C)Cc1ccc(C(F)(F)F)cc1 | 15 | nt | nt | -3 | 1 | 0
Nc1c2ccccc2nc2ccccc12 | 45 | 6 | 0 | -35 | -43*! | 0
SMILES | Statin myotox sup | FN deposit inh | E-selectin induc | SIRT5 block | rRNA inh HTS | FGF22 binding
C[C@H]1CN([C@@H](C)CO)C(=O)Cc2cc(NC(=O)NC3CCCCC3)ccc2O[C@@H]1CN(C)CC1CCCCC1 | 47 | nt | 0 | 14 | -24 | -1
CN(C)S(=O)(=O)c1cccc(NC(=O)COC(=O)/C=C/c2ccc(Br)o2)c1 | 2 | 3 | 0 | -1 | -24 | 0
COCCNC(=O)C[C@@H]1C[C@H]2c3cc(NC(=O)COC)ccc3O[C@H]2[C@H](CO)O1 | -2 | -4 | 0 | 8 | 2 | nt
Cc1noc(C)c1NC(=O)Nc1ccc2c(c1)C(=O)N([C@@H](C)CO)C[C@@H](C)[C@@H](CN(C)C(=O)Nc1ccc(F)cc1)O2 | -29 | -6 | 0 | -2 | 2 | 0
COc1ccc(-c2nn(-c3ccccc3)cc2/C=N/O)cc1 | 3 | 3 | 0 | 0 | -38* | 0
O=C(CN1CCCCCC1)Nc1nc2ccccc2s1 | 5 | 14 | nt | -1 | 9 | 0
CCCCN1C(=O)C(=O)N(CC(=O)NC2CCCc3ccccc32)C1=O (configuration not stated) | nt | 0 | nt | -2 | -8 | 44*
CC(C)NC(=O)Nc1ccc2c(c1)C(=O)N([C@@H](C)CO)C[C@@H](C)[C@H](CN(C)Cc1ccc3c(c1)OCO3)OCCCC[C@@H](C)O2 | nt | -3 | nt | nt | 6 | 0
Cc1ccc(C)c(S(=O)(=O)N=Nc2c(O)[nH]c3ccccc23)c1 | nt | 0 | 3 | -1 | 2 | 43*
Cc1nc2sc(C(c3ccc(Br)cc3)N3CC(C)OC(C)C3)c(O)n2n1 (configuration not stated) | 91* | nt | nt | nt | nt | nt
CCS(=O)(=O)Nc1ccc2c(c1)C(=O)N(C)[C@H]1CC[C@@H](CC(=O)NC)O[C@H]1CO2 | 6 | -1 | 0 | -9 | 6 | 0
O=C(CN1CCN(c2ccc(O)cc2)CC1)Nc1cc(S(=O)(=O)N2CCCC2)ccc1Cl | nt | 5 | -1 | -5 | -21* | -1
C[C@@H]1CN([C@@H](C)CO)C(=O)Cc2cc(NS(=O)(=O)c3ccc(Cl)cc3)ccc2O[C@@H]1CN(C)Cc1ccc(-c2ccccc2)cc1 | 59 | nt | 1 | nt | 1 | nt
CC(C)NC(=O)N1CCCCN2[C@H](CO)[C@H](c3ccc(C#Cc4ccccc4)cc3)[C@H]2C1 | nt | nt | 0 | 0 | -48 | 0
CC1(C)Cc2c(C#N)c(N3CCN(C(=O)c4ccco4)CC3)nc(-c3ccco3)c2CS1 | 121* | 5 | 0 | nt | nt | nt
CNC(=O)c1ccc(-c2ccc(F)cc2)s1 | 69* | nt | nt | nt | nt | nt
CCN(C(=O)CSc1cc(-c2ccccc2)c2ccc(OC)cc2n1)C1CCS(=O)(=O)C1 (configuration not stated) | nt | -4 | 0 | -1 | nt | -1
